According to ChEMBL document CHEMBL1140057, “Design, synthesis, and evaluation of novel organophosphorus inhibitors of bacterial ureases” (J Med Chem, 2008):

Tests used:
Urease = Urease (Helicobacter pylori, UniProt Q0PXQ5); assay: Inhibition of Helicobacter pylori urease
[1] = Inhibition of Bacillus pasteurii CCM 2056 urease by steady state kinetic study; design: species or system Sporosarcina pasteurii
Outline: (§1)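 Assay at 30 °C in 3 mM phosphate pH 7.0 with 2-100 mM urea. Ammonia read by Berthelot indophenol at 650 nm. Enzyme-inhibitor preincubated 30 min before urea, or diluted 30-fold from a concentrated mix. Ki* from linear regression, triplicates.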

[2] = Inhibition of Proteus vulgaris CCM 1956 urease by steady state kinetic study; outline: as §1
[3] = Inhibition of Klebsiella aerogenes urease

Sequence of Urease (Q0PXQ5 whole entry): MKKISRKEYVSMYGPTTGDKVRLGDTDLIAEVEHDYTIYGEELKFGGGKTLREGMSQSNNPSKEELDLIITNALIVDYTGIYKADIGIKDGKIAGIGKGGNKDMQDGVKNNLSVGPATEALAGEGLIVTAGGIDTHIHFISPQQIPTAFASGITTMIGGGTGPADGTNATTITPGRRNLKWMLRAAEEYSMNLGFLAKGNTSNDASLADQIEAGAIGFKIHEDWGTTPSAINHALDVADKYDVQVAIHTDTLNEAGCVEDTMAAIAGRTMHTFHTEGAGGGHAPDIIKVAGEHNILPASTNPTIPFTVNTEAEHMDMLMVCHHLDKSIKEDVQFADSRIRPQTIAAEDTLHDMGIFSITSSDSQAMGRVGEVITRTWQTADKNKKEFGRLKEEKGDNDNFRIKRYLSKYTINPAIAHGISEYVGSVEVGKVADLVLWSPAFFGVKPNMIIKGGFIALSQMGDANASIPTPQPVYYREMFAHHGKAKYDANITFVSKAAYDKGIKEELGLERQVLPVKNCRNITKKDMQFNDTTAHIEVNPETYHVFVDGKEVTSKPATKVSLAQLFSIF

Compound `NCC(=O)NCC(=O)NO` has an IC50 (Urease) of 0.79 µM.
`CP(=O)(O)CNC(=O)[C@@H](N)CO` gave an IC50 [1] of 150 µM, a Ki [1] of 37 µM and an IC50 [2] of 342 µM. It also gave a Ki [2] of 41 µM.
Work on `CNCP(C)(=O)O` [METHYL((METHYLAMINO)METHYL)PHOSPHINIC ACID] yielded an IC50 [1] of 60 µM, a Ki [1] of 18 µM and an IC50 [2] of 153 µM. The Ki [2] was 27 µM.
In the case of `CP(=O)(O)CNC(=O)CNC(=O)OCc1ccccc1`, the IC50 [1] is reported as 450 µM, the Ki [1] is reported as 135 µM and the IC50 [2] is reported as 640 µM. For the same compound, the Ki [2] was 178 µM.
`CC(C)[C@H](N)C(=O)NCP(C)(=O)O` gave an IC50 [1] of 485 µM, a Ki [1] of 120 µM and an IC50 [2] of 617 µM. The Ki [2] was 208 µM.
With `CP(=O)(O)CNC(=O)[C@@H](N)COCc1ccccc1` the IC50 [1] was 80 µM, the Ki [1] was 25 µM and the IC50 [2] was 183 µM. It also gave a Ki [2] of 32.6 µM.
Work on `CP(O)(=S)CNC(=O)OCc1ccccc1` (configuration not stated) yielded an IC50 [1] of 112 µM, a Ki [1] of 17.5 µM and an IC50 [2] of 158 µM. The Ki [2] was 14 µM.
Work on `CP(=O)(O)CNC(=O)[C@@H](N)Cc1ccccc1` yielded an IC50 [1] of 600 µM, a Ki [1] of 215 µM and an IC50 [2] of 754 µM. The Ki [2] was 176 µM.
`CP(=O)(O)CN` [AMINOMETHYL(METHYL)PHOSPHINIC ACID] showed an IC50 [1] of 1100 µM, a Ki [1] of 340 µM and an IC50 [2] of 2530 µM. The Ki [2] was 425 µM.
In the case of `CP(=O)(O)CNC(=O)CN`, the IC50 [1] is reported as 60 µM, the Ki [1] is reported as 21 µM and the IC50 [2] is reported as 86 µM. For the same compound, the Ki [2] was 30 µM.
With `CP(O)(=S)CNC(=O)CNC(=O)OCc1ccccc1` (configuration not stated) the IC50 [1] was 1.8 µM, the Ki [1] was 0.17 µM and the IC50 [2] was 3.1 µM. It also gave a Ki [2] of 0.45 µM.
`NP(N)(=O)Oc1ccccc1` [PHENYL PHOSPHORDIAMIDATE] gave a Ki [1] of 0.0006 µM.
`CP(=O)(O)CNC(=O)OCc1ccccc1` showed an IC50 [1] of 123 µM, a Ki [1] of 43 µM and an IC50 [2] of 319 µM. The Ki [2] was 65 µM.
`CC(=O)NO` [ACETOHYDROXAMIC ACID] showed a Ki [3] of 2.6 µM.
